PMC6407737 (Targeted Oncology, 2019)
“Also recorded” adds a separate entry of the source. Like-named read-outs stand apart in the source and are kept apart here. Marks after values point to notes of the source that are not given here.

Columns and labels:
[1] = Phase I dose-finding study: safety, DLT and MTD; assay type: in vivo, human
How it was run: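 Open-label 3 + 3 dose escalation in cohorts of three to six patients. Oral dosing was once daily, continuous, in 28-day cycles, starting at 50 mg, with 100 and 200 mg planned. DLT was assessed during cycle 1. MTD was the highest level with DLT in none or one of six patients, followed by an expansion cohort at that dose. AEs were graded by CTCAE v4.03 in all patients receiving ≥1 dose.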

[2] = Plasma and urine pharmacokinetics in cycle 1; assay type: in vivo, human
[3] = tested on: advanced or metastatic solid tumors; test: Investigator-assessed anti-tumor activity, RECIST version 1.1; assay type: in vivo, human
How it was run: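 Open-label phase I study in Japanese and Taiwanese patients (ECOG 0–1) given oral drug once daily, continuously, in 28-day cycles at 50, 100 or 200 mg. CT/MRI at screening, at end of cycle 2, then every two cycles until treatment ended. Objective response was CR or PR; disease control was CR, PR or SD. Evaluable patients had baseline plus ≥1 post-baseline assessment. Analysis was descriptive on patients receiving ≥1 dose.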

[4] = cited from earlier work
[5] = tested on: advanced or metastatic non-hematologic malignancies; details: FIH study; cited from earlier work
MiaPaCa2 xenograft = details: QD; cited from earlier work
[6] = rats; cited from earlier work
[7] = dogs; cited from earlier work
[8] = liquid dispersion vs. tablet; with/without a high-calorie meal; cited from earlier work
advanced solid tumors = details: mixed populations of patients with advanced solid tumors; cited from earlier work
[9] = at lesser frequency than BI 853520; cited from earlier work
[10] = 200 mg QD, N = 10, geometric mean

COc1cc(C(=O)NC2CCN(C)CC2)c(F)cc1Nc1ncc(C(F)(F)F)c(Oc2cccc3c2C(=O)N(C)C3)n1 [BI 853520]
evaluable patients treated at the MTD who experienced DLT ([1]; 200 mg QD): two of 15
drug-related serious AEs ([1]; 21 treated patients): None of the SAEs was considered drug-related
patients who discontinued treatment due to AEs ([1]; 21 treated patients): 19%
patients with drug-related adverse events ([1]; 21 treated patients): 90%
patients with drug-related diarrhea ([1]; 21 treated patients): 38%
patients with drug-related nausea ([1]; 21 treated patients): 29%
patients with drug-related proteinuria ([1]; 21 treated patients): 48%
patients with drug-related vomiting ([1]; 21 treated patients): 19%
patients with serious AEs (SAEs) ([1]; 21 treated patients): 24%
dose-limiting toxicities during cycle 1 ([1]; 50, 100, or 200 mg cohorts): no dose-limiting toxicities were observed; also recorded: no DLTs were observed
Any drug-related AE ([1]; N = 21, all dose cohorts): 19 (90) N (%)
Drug-related AE: AST increased ([1]; N = 21, all dose cohorts): 1 (5) N (%)
Drug-related AE: Abdominal pain upper ([1]; N = 21, all dose cohorts): 1 (5) N (%)
Drug-related AE: Anemia ([1]; N = 21, all dose cohorts): 1 (5) N (%)
Drug-related AE: Back pain ([1]; N = 21, all dose cohorts): 1 (5) N (%)
Drug-related AE: Blood bilirubin increased ([1]; N = 21, all dose cohorts): 1 (5) N (%)
Drug-related AE: Blood creatinine increased ([1]; N = 21, all dose cohorts): 1 (5) N (%)
Drug-related AE: Decreased appetite ([1]; N = 21, all dose cohorts): 2 (10) N (%)
Drug-related AE: Dehydration ([1]; N = 21, all dose cohorts): 1 (5) N (%)
Drug-related AE: Diarrhea ([1]; N = 21, all dose cohorts): 8 (38) N (%)
Drug-related AE: Dupuytren’s contracture ([1]; N = 21, all dose cohorts): 2 (10) N (%)
Drug-related AE: Erectile dysfunction ([1]; N = 21, all dose cohorts): 1 (5) N (%)
Drug-related AE: Fatigue ([1]; N = 21, all dose cohorts): 1 (5) N (%)
Drug-related AE: Inguinal hernia ([1]; N = 21, all dose cohorts): 1 (5) N (%)
Drug-related AE: Nausea ([1]; N = 21, all dose cohorts): 6 (29) N (%)
Drug-related AE: Proteinuria ([1]; N = 21, all dose cohorts): 10 (48) N (%)
Drug-related AE: Rash, maculo-papular ([1]; N = 21, all dose cohorts): 2 (10) N (%)
Drug-related AE: Vomiting ([1]; N = 21, all dose cohorts): 4 (19) N (%)
maximum tolerated dose (MTD) ([1]; QD continuous daily dosing, 28-day cycles, Japanese and Taiwanese patients): 200 mg
DLTs reported overall during the study ([1]; all treated patients, all cycles): three of 21
cumulative fraction excreted in urine ([2]; 200 mg QD cohort): less than 9%
RA,AUC (accumulation ratio, AUC at steady state / single dose) [2, 10]: 2.15
RA,Cmax (accumulation ratio, Cmax at steady state / single dose) [2, 10]: 1.62
trough plasma concentrations ([2]; cycle 1, repeated QD dosing): stable from day 8 to day 28
AUC(0-inf) ([2]; human, plasma, oral, 200 mg, AUC0−∞, single dose, 200 mg QD cohort, N = 15, geometric mean): 26.3 µM·h
AUC ([2]; human, plasma, oral, 200 mg, AUCτ,1, single dose, 200 mg QD cohort, N = 15, geometric mean): 15.3 µM·h
Cmax ([2]; human, plasma, oral, 200 mg, Cmax, single dose, 200 mg QD cohort, N = 15, geometric mean): 1570 nM
Vd/F ([2]; human, plasma, oral, 200 mg, Vz/F, single dose, 200 mg QD cohort, N = 15, geometric mean): 391 L
Tmax ([2]; human, plasma, oral, 200 mg, tmax, single dose, 200 mg QD cohort, N = 15, median): 2 h
half-life ([2]; human, plasma, oral, 200 mg, t½, single dose, 200 mg QD cohort, N = 15, geometric mean): 1250 min
tmax,ss ([2]; multiple dose, steady state day 28, 200 mg QD, N = 10, median): 2.94 h
CL/F,ss ([2]; multiple dose, steady state, 200 mg QD, N = 10, geometric mean): 155 mL/min
fe0−24,ss ([2]; multiple dose, steady state, 200 mg QD, urine, N = 10, geometric mean): 8.86%
CL/F ([2]; single dose, 200 mg QD cohort, N = 15, geometric mean): 216 mL/min
fe0–24 ([2]; single dose, 200 mg QD cohort, urine, data for 13 patients, geometric mean): 5.60^b %
confirmed objective response rate ([3]; 21 treated patients): 5%
disease control rate ([3]; 21 treated patients): 29%
patients with progressive disease ([3]; 21 treated patients): 57%
Best confirmed response: Complete response ([3]; N = 21): 0 N (%)
Best confirmed response: Progressive disease ([3]; N = 21): 12 (57) N (%)
Best confirmed response: Stable disease ([3]; N = 21): 5 (24)^d N (%)
Best confirmed response: Objective response ([3]; N = 21, complete response or partial response): 1 (5) N (%)
Best confirmed response: Disease control ([3]; N = 21, complete response, partial response, or stable disease): 6 (29) N (%)
Best confirmed response: Partial response ([3]; N = 21, patient with gastric cancer (100 mg cohort)): 1 (5)^c N (%)
median duration of disease control ([3]; six patients with confirmed disease control): 3.7 months
DLTs or DRAEs of grade ≥ 2 ([4]; 50 mg QD or 100 mg QD): neither 50 mg QD or 100 mg QD had resulted in dose-limiting toxicities
maximum tolerated dose (MTD) ([4]; QD continuous dosing, predominantly (92%) Caucasian population): 200 mg
patients with grade 3 proteinuria ([4]; dose expansion phase of the FIH study): 21%
disease control rate [5]: 27%
median duration of disease control [5]: 3.3 months
radiographic objective responses [5]: no radiographic objective responses were reported
active dose (MiaPaCa2 xenograft): 12.5 mg/kg
principal toxicological target organs [6]: gastrointestinal tract and liver
principal toxicological target organs [7]: gastrointestinal tract and liver
impact of formulation and food on pharmacokinetics [8]: neither formulation (liquid dispersion vs. tablet) nor administration with/without a high-calorie meal have notable impact

CONC(=O)c1ccccc1Nc1cc(Nc2cc(C)nn2C(C)C)ncc1Cl [GSK2256098]
anti-tumor activity in phase I (advanced solid tumors): evidence of disease stabilization
proteinuria [9]: Proteinuria has been reported

CN(c1ncccc1CNc1nc(Nc2ccc3c(c2)CC(=O)N3)ncc1C(F)(F)F)S(C)(=O)=O [PF-00562271]
anti-tumor activity in phase I (advanced solid tumors): evidence of disease stabilization
proteinuria [9]: Proteinuria has been reported

CNC(=O)c1ccc(Nc2ncc(C(F)(F)F)c(NCc3nccnc3N(C)S(C)(=O)=O)n2)cc1 [VS-6063]
anti-tumor activity in phase I (advanced solid tumors): evidence of disease stabilization
